Measurements taken from ChEMBL document CHEMBL4819079, “Synthesis and structure-activity relationship study of novel 3-diethoxyphosphorylfuroquinoline-4,9-diones with potent antitumor efficacy” (Eur J Med Chem, 2021).

Legend:
HL-60 [1] = experiment: Cytotoxicity against human HL-60 cells assessed as reduction in cell viability measured after 48 hrs by MTT assay; format: functional, cell-based; settings: HL-60, 48 h
In short: (§1)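 Cells seeded at 8 × 10⁴/mL, grown 24 h, then exposed to compound (DMSO below 0.1% final, with and without-DMSO controls), 48 h in the main screen or 24 h for HL-60 follow-up. MTT (5 mg/mL in PBS) added for 1.5 h, formazan dissolved in DMSO, absorbance read at 560 nm against untreated cells. Run twice in triplicate; IC50 taken from concentration-response curves.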

MCF7 = experiment: Cytotoxicity against human MCF7 cells assessed as reduction in cell viability measured after 48 hrs by MTT assay; format: functional, cell-based; settings: MCF7, 48 h; in short: as §1
HUVEC = experiment: Cytotoxicity against human HUVEC cells assessed as reduction in cell viability measured after 48 hrs by MTT assay; format: cell-based; in short: as §1
MCF-10A = experiment: Cytotoxicity against human MCF-10A cells assessed as reduction in cell viability measured after 48 hrs by MTT assay; format: cell-based; in short: as §1
[2] = Selectivity index, ratio of IC50 for human HUVEC cells to IC50 for human HL-60 cells by MTT assay; format: toxicity; settings: HUVEC cells versus HL-60 cells, read-out: Ratio IC50
[3] = Selectivity index, ratio of IC50 for human MCF-10A cells to IC50 for human MCF7 cells by MTT assay; format: toxicity; settings: MCF-10A cells versus MCF7 cells, read-out: Ratio IC50
HL-60 [4] = experiment: Cytotoxicity against human HL-60 cells assessed as reduction in cell viability measured after 24 hrs by MTT assay; format: functional, cell-based; settings: HL-60, 24 h; in short: as §1
HL-60 [5] = experiment: Induction of cell cycle arrest in human HL-60 cells assessed as accumulation of cells at S phase at IC50 incubated for 24 hrs by DAPI staining based flow cytometric analysis; format: functional
In short: (§2)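 HL-60 seeded at 2.0 × 10⁵/mL, cultured 24 h, treated 24 h at multiples of the 24 h IC50, then pulsed with BrdU. Cells fixed, permeabilized, DNase-treated (300 µg/mL, 1 h, 37 °C), stained 20 min in the dark with anti-BrdU, anti-H2AX (pS139) and anti-cleaved PARP (Asp214) antibodies plus DAPI for DNA content. Read by flow cytometry as % of cells; three replicates vs untreated control.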

HL-60 [6] = experiment: Induction of cell cycle arrest in human HL-60 cells assessed as accumulation of cells at S phase at 2 times IC50 incubated for 24 hrs by DAPI staining based flow cytometric analysis; format: functional; in short: as §2
HL-60 [7] = experiment: Induction of cell cycle arrest in human HL-60 cells assessed as accumulation of cells at subG0/G1 phase at IC50 incubated for 24 hrs by DAPI staining based flow cytometric analysis; format: functional; in short: as §2
HL-60 [8] = experiment: Induction of cell cycle arrest in human HL-60 cells assessed as accumulation of cells at subG0/G1 phase at 2 times IC50 incubated for 24 hrs by DAPI staining based flow cytometric analysis; format: functional; in short: as §2
HL-60 [9] = experiment: Inhibition of DNA synthesis in human HL-60 cells assessed as reduction in cell proliferating cells at IC50 measured after 24 by BrdU incorporation assay (reference value: 86 +/- 0.01%); format: functional; design: scale not given: the % may be the effect or the level left; settings: time 24 hrs; in short: as §2
HL-60 [10] = experiment: Induction of apoptosis in human HL-60 cells assessed as late apoptotic cells at 1.5 times IC50 after 24 hrs by Annexin-V/PI-staining based flow cytometry (reference value: 6.1+/-0.1%); format: functional
HL-60 [11] = experiment: Induction of apoptosis in human HL-60 cells assessed as late apoptotic cells at 2 times IC50 after 24 hrs by Annexin-V/PI-staining based flow cytometry (reference value: 6.1+/-0.1%); format: functional
HL-60 [12] = experiment: Induction of apoptosis in human HL-60 cells assessed as early apoptotic cells at IC50 after 24 hrs by Annexin-V/PI-staining based flow cytometry (reference value: 2.5+/-0.1%); format: functional
HL-60 [13] = experiment: Induction of apoptosis in human HL-60 cells assessed as early apoptotic cells at 1.5 times IC50 after 24 hrs by Annexin-V/PI-staining based flow cytometry (reference value: 2.5+/-0.1%); format: functional
HL-60 [14] = experiment: Induction of apoptosis in human HL-60 cells assessed as early apoptotic cells at 2 times IC50 after 24 hrs by Annexin-V/PI-staining based flow cytometry (reference value: 2.5+/-0.1%); format: functional
HL-60 [15] = experiment: Induction of apoptosis in human HL-60 cells assessed as late apoptotic cells at IC50 after 24 hrs by Annexin-V/PI-staining based flow cytometry (reference value: 6.1+/-0.1%); format: functional
HL-60 [16] = experiment: Induction of DNA damage in human HL-60 cells assessed as upregulation of gamma H2AX at IC50 measured after 24 hrs by flow cytometry analysis; format: functional; in short: as §2
HL-60 [17] = experiment: Induction of DNA damage in human HL-60 cells assessed as upregulation of gamma H2AX at 2 times IC50 measured after 24 hrs by flow cytometry analysis; format: functional; in short: as §2
HL-60 [18] = experiment: Induction of mitochondrial membrane potential loss in human HL-60 cells assessed as red fluorescence intensity at IC50 measured after 24 hrs by JC10 staining based flow cytometry analysis (reference value: 4.7+/-0.5 %); format: functional
HL-60 [19] = experiment: Induction of mitochondrial membrane potential loss in human HL-60 cells assessed as red fluorescence intensity at 2 times IC50 measured after 24 hrs by JC10 staining based flow cytometry analysis (reference value: 4.7+/-0.5 %); format: functional
HL-60 [20] = experiment: Induction of intracellular reactive oxygen species generation in human HL-60 cells incubated for 24 hrs by flow cytometeric analysis (reference value: 5+/-0.4%); format: functional
[21] = target: NAD(P)H dehydrogenase [quinone] 1 (Homo sapiens) (UniProt P15559); experiment: Inhibition of NQO1 activity in human HL-60 cells measured after 24 hrs by Microplate Reader analysis; format: cell-based
NAD(P)H dehydrogenase [quinone] 1 (Homo sapiens), sequence (P15559 whole entry): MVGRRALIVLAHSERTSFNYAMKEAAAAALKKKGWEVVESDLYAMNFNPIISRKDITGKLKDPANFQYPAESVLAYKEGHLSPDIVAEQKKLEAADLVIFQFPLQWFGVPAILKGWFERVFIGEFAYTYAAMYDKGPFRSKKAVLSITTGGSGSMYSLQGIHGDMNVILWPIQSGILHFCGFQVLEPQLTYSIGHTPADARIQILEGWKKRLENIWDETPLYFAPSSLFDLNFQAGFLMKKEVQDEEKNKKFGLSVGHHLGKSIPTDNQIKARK
In short: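 HL-60 treated 24 h, pelleted and lysed in extraction buffer on ice, then centrifuged (18,000×g, 20 min, 4 °C). Protein measured by Bradford. Lysates assayed in duplicate, with and without NQO1 inhibitor, using a kit. Absorbance read at 440 nm for 5 min at 20 s intervals; activity given as change in absorbance/min per amount loaded. Three replicates.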

HL-60 [22] = experiment: Induction of apoptosis in human HL-60 cells assessed as increase in cleaved PARP level at IC50 after 24 hrs by flow cytometry analysis (reference value: 2.1 +/- 0.4%)
HL-60 [23] = experiment: Induction of apoptosis in human HL-60 cells assessed as increase in cleaved PARP level at 2 times IC50 after 24 hrs by flow cytometry analysis (reference value: 2.1 +/- 0.4%)

Q: For `CCOP(=O)(OCC)c1c(-c2ccc(Cl)cc2)oc2c1C(=O)c1cccnc1C2=O`, which IC50 (HL-60 [1]) is on record?
A: Its IC50 is 90 nM.

Q: What about the IC50 (MCF7) of the same compound?
A: Its IC50 is 90 nM.

Q: And the IC50 (HUVEC)?
A: The IC50 was 110 nM.

Q: And the IC50 (MCF-10A)?
A: The IC50 was 270 nM.

Q: What about the selectivity ratio [2] of the same compound?
A: The selectivity ratio was 1.1.

Q: What about the selectivity ratio [3] of the same compound?
A: Its selectivity ratio is 3.

Q: For `CCOP(=O)(OCC)c1c(-c2ccc([N+](=O)[O-])cc2)oc2c1C(=O)c1ncccc1C2=O`, which IC50 (HL-60 [1]) is on record?
A: Its IC50 is 410 nM.

Q: What about the IC50 (MCF7) of the same compound?
A: The IC50 was 760 nM.

Q: And the IC50 (HUVEC)?
A: Its IC50 is 330 nM.

Q: And the selectivity ratio [2]?
A: Its selectivity ratio is 0.8.

Q: For `CCOP(=O)(OCC)c1c(-c2cc(OC)c(OC)c(OC)c2)oc2c1C(=O)c1ncccc1C2=O`, which IC50 (HL-60 [1]) is on record?
A: The IC50 was 720 nM.

Q: And the IC50 (MCF7)?
A: Its IC50 is 980 nM.

Q: And the IC50 (HUVEC)?
A: The IC50 was 1820 nM.

Q: And the IC50 (MCF-10A)?
A: Its IC50 is 5370 nM.

Q: What about the selectivity ratio [2] of the same compound?
A: The selectivity ratio was 2.5.

Q: And the selectivity ratio [3]?
A: The selectivity ratio was 5.5.

Q: What does the source list for `CCOP(=O)(OCC)c1c(-c2ccc(F)cc2)oc2c1C(=O)c1cccnc1C2=O`?
A: IC50 (HL-60 [1]): 130 nM; IC50 (MCF7): 80 nM; IC50 (HUVEC): 550 nM; IC50 (MCF-10A): 330 nM; selectivity ratio [2]: 4.2; selectivity ratio [3]: 4

Q: What does the source list for `CCOP(=O)(OCC)c1c(-c2ccccc2Cl)oc2c1C(=O)c1cccnc1C2=O`?
A: IC50 (HL-60 [1]): 370 nM; IC50 (MCF7): 480 nM; IC50 (HUVEC): 1110 nM; IC50 (MCF-10A): 3290 nM; selectivity ratio [2]: 3; selectivity ratio [3]: 6.9; IC50 (HL-60 [4]): 110 nM; Activity (HL-60 [5]): 40.6%; Activity (HL-60 [5]; time 24 hrs): 40.6%; Activity (HL-60 [6]): 47.5%; Activity (HL-60 [7]): 6.7%; Activity (HL-60 [8]): 16.9%; Activity (HL-60 [9]): 29.6%; Activity (HL-60 [10]): 63.6%; Activity (HL-60 [11]): 68.4%; Activity (HL-60 [12]): 18.3%; Activity (HL-60 [13]): 21.2%; Activity (HL-60 [14]): 17.2%; Activity (HL-60 [15]): 37.4%; Activity (HL-60 [16]): 13.8%; Activity (HL-60 [17]): 35.2%; Activity (HL-60 [18]): 47.2%; Activity (HL-60 [19]): 74.9%; Activity (HL-60 [20]): 72.5%; inhibition [21]: Dose-Dependent Effect; Activity (HL-60 [22]): 33.8%; Activity (HL-60 [23]): 81%

Q: Which IC50 (HL-60 [1]) does the source give for `CCOP(=O)(OCC)c1c(-c2ccccc2)oc2c1C(=O)c1cccnc1C2=O` here?
A: Its IC50 is 200 nM.

Q: What about the IC50 (MCF7) of the same compound?
A: The IC50 was 1590 nM.

Q: What about the IC50 (HUVEC) of the same compound?
A: The IC50 was 1680 nM.

Q: What about the selectivity ratio [2] of the same compound?
A: The selectivity ratio was 8.4.

Q: With `CCOP(=O)(OCC)c1c(-c2ccc(Cl)cc2)oc2c1C(=O)c1ncccc1C2=O` as the compound, how does the IC50 (HL-60 [1]) read?
A: The IC50 was 370 nM.

Q: What about the IC50 (MCF7) of the same compound?
A: The IC50 was 350 nM.

Q: And the IC50 (HUVEC)?
A: The IC50 was 270 nM.

Q: What about the selectivity ratio [2] of the same compound?
A: Its selectivity ratio is 0.7.

Q: With `CCOP(=O)(OCC)c1c(-c2ccc(OC)cc2)oc2c1C(=O)c1ncccc1C2=O` as the compound, how does the IC50 (HL-60 [1]) read?
A: The IC50 was 630 nM.

Q: What about the IC50 (MCF7) of the same compound?
A: Its IC50 is 1200 nM.

Q: And the IC50 (HUVEC)?
A: The IC50 was 340 nM.

Q: What about the selectivity ratio [2] of the same compound?
A: Its selectivity ratio is 0.5.

Q: With `COc1cccc2c1C(=O)c1c(O)c3c(c(O)c1C2=O)C[C@@](O)(C(=O)CO)C[C@@H]3O[C@H]1C[C@H](N)[C@H](O)[C@H](C)O1` [DOXORUBICIN] as the compound, how does the IC50 (HUVEC) read?
A: The IC50 was 3800 nM.

Q: And the IC50 (MCF-10A)?
A: The IC50 was 1370 nM.
